Activity calls are given as the source filed them.
Tests used:
[1] = molecular target: Genome polyprotein (dengue virus type 2) (UniProt P29990); assay: Inhibition of NS2B-NS3 protease in DENV2proHeLa system assessed as inhibition of luciferase signal at 12.5 uM incubated for 24 hrs by luciferase reporter gene assay; assay type: cell-based; settings: HeLa
Method in brief: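 Stable DENV2proHeLa cells seeded at 2 × 10⁴/well and dosed immediately, then incubated 24 h at 37 °C. Cells lysed 15 min at room temperature. Luciferase read with coelenterazine (2.75 μM in PBS) injection, luminescence 5 s. Triplicates; percent inhibition calculated relative to untreated control; background from cell-free wells.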

[2] = Cytotoxicity against human HeLa cells assessed as reduction in cell viability incubated for 24 hrs by CellTiter-Blue assay; assay type: cell-based
Method in brief: (§1)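 Viability by CellTiter-Blue in HeLa or Huh-7 cells exposed to compound dilutions. Plates run in parallel with the reporter assay (HeLa) or the virus titer assay (Huh-7).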

[3] = molecular target: Prothrombin (Homo sapiens) (UniProt P00734); assay: Inhibition of thrombin in human plasma using Boc-Val-Pro-Arg-AMC as substrate at 25 uM preincubated with enzyme for 15 mins followed by substrate addition and measured for 15 mins by fluorimetric assay; assay type: cell-free; settings: time 30.0 min
[4] = molecular target: Trypsin (Homo sapiens) (UniProt P07477+P07478+P35030); assay: Inhibition of trypsin (unknown origin) using Boc-Val-Pro-Arg-AMC as substrate at 50 uM preincubated with enzyme for 15 mins followed by substrate addition and measured for 15 mins by fluorimetric assay; assay type: protein assay; settings: time 30.0 min
[5] = molecular target: Genome polyprotein (West Nile virus) (UniProt P06935); assay: Inhibition of WNV NS2B-NS3 protease expressed in Escherichia coli BL21 lambda(DE3) using FRET substrate preincubated with enzyme for 15 mins in presence of detergent CHAPS followed by substrate addition for 15 mins by fluorescence based analysis; settings: time 30.0 min
Genome polyprotein (West Nile virus), sequence (P06935 whole entry): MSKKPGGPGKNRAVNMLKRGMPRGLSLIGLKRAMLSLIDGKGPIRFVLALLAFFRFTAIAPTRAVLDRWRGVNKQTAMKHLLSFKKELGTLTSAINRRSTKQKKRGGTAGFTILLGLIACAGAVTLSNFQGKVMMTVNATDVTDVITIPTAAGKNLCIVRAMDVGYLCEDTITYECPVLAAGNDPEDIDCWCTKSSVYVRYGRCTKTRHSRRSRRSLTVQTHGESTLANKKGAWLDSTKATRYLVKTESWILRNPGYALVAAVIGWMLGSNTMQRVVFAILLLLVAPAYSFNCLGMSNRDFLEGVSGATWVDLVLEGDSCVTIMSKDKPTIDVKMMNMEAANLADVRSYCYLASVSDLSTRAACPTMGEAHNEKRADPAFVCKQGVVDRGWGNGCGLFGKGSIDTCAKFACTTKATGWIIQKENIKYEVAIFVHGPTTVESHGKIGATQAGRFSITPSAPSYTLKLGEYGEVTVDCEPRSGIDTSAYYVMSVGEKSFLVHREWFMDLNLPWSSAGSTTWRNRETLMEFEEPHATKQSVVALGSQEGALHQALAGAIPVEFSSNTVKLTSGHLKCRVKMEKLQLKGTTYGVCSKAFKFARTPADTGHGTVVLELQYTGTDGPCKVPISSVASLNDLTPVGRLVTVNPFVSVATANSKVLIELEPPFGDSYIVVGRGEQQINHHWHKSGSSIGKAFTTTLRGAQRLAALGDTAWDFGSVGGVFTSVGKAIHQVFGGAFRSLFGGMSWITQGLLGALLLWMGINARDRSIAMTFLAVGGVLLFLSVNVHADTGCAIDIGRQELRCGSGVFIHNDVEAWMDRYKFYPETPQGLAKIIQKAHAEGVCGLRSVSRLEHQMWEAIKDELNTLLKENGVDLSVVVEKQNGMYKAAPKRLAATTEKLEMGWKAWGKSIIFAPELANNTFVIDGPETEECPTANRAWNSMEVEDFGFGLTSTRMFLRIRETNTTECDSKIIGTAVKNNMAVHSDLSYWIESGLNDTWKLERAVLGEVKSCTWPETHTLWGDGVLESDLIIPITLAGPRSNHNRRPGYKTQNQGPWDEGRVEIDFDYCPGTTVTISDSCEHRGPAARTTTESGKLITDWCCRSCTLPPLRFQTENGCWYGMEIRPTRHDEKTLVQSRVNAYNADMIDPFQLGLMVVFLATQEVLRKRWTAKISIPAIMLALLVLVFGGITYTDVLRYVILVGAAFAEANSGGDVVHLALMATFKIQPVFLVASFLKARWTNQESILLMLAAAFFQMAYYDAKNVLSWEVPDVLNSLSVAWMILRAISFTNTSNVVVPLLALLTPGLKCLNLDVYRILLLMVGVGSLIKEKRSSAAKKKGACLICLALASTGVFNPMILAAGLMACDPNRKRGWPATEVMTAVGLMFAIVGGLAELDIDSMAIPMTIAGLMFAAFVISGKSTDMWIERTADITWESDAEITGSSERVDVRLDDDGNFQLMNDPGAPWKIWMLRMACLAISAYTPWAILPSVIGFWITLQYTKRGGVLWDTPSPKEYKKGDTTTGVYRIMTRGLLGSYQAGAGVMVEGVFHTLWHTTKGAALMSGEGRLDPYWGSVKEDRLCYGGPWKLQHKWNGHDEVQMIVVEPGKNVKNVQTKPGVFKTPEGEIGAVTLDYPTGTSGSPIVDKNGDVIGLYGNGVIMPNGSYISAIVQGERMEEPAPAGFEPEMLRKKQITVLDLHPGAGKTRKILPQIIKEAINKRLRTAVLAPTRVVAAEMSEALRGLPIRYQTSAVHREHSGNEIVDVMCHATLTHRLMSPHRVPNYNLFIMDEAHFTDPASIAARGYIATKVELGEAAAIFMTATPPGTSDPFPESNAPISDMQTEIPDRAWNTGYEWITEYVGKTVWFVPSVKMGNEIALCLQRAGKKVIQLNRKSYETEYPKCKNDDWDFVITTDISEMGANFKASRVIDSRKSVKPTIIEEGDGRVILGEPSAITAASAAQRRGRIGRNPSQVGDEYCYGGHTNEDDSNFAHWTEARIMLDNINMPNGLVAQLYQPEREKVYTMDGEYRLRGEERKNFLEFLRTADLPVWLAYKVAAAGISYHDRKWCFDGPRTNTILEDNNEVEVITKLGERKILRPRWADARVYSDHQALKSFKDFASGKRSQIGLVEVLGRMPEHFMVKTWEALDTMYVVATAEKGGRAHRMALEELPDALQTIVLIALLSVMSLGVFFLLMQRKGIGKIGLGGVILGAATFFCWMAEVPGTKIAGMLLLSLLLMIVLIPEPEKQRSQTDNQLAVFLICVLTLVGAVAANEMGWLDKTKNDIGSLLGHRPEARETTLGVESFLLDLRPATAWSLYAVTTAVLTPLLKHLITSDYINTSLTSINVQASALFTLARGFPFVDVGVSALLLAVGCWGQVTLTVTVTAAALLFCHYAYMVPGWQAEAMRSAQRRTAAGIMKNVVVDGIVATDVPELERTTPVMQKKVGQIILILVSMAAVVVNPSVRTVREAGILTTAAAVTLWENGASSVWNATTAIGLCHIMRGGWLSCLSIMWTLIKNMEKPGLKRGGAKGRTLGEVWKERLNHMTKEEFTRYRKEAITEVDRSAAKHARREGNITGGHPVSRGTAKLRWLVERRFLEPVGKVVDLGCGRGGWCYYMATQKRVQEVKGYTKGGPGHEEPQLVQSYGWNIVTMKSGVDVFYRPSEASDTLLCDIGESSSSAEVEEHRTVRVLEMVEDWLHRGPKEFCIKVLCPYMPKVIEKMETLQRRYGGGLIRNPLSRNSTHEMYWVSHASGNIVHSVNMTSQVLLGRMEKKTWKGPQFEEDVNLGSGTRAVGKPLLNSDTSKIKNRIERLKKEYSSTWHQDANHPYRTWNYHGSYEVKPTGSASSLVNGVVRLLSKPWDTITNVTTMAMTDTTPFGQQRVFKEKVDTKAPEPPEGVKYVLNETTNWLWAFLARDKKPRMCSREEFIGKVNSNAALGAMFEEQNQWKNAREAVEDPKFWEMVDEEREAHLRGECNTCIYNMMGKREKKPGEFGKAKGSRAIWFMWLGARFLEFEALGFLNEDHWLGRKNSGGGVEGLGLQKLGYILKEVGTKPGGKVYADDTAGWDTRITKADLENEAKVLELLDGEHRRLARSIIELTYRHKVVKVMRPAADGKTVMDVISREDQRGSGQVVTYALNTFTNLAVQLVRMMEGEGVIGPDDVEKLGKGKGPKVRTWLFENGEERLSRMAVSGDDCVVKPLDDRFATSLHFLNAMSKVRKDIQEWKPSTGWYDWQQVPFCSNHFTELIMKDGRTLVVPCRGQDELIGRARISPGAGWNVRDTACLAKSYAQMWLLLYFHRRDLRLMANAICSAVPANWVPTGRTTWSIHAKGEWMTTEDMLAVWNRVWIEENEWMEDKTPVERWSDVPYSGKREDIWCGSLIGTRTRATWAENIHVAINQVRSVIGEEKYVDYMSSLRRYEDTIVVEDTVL

[6] = molecular target: Genome polyprotein (dengue virus type 2, UniProt P29990); assay: Inhibition of NS2B-NS3 protease in DENV2proHeLa system assessed as inhibition of luciferase signal incubated for 24 hrs by luciferase reporter gene assay; assay type: cell-based, HeLa
Method in brief: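 HeLa cells stably carrying the reporter system, 2 × 10⁴ per well, given inhibitor at seeding and held 24 h at 37 °C. Cells lysed 15 min at room temperature. Luciferase read for 5 s after injecting coelenterazine (2.75 μM in PBS). Triplicate wells per concentration; percent inhibition taken against untreated cells. EC50/EC90 from 4-parameter dose-response fit, background from cell-free wells subtracted.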

[7] = molecular target: Genome polyprotein (dengue virus type 2) (UniProt P29990); assay: Inhibition of DENV2 NS2B-NS3 protease expressed in Escherichia coli BL21 lambda(DE3) using FRET substrate preincubated with enzyme for 15 mins in presence of detergent CHAPS followed by substrate addition for 15 mins by fluorescence based analysis; settings: time 30.0 min
[8] = test system: dengue virus type 2; assay: Antiviral activity against DENV2 infected in human Huh7 cells assessed as reduction in virus titer in cell supernatant by measuring inhibition of plaque formation using VeroE6 cells at 12.5 uM preincubated with viral infected Huh7 cells for 48 hrs and measured following infection of VeroE6 cells with supernatants for 7 days by plaque assay based crystal violet staining analysis; assay type: functional; settings: Huh-7, 216 h, time 9 day
Method in brief: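 Huh-7 cells seeded at 1 × 10⁴/well and incubated overnight. Infected with DENV-2 at MOI 1 for 2 h, then medium changed and compound added. […] Pooled supernatants titred by plaque assay on VeroE6 cells: 10⁻¹ to 10⁻⁶ dilutions, 1 h infection, 7 days, formaldehyde fix, crystal violet.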

[9] = test system: Huh-7; assay: Cytotoxicity against human Huh-7 cells assessed as reduction in cell viability at 12.5 uM incubated for 48 hrs by CellTiter-Blue assay; assay type: cell-based; settings: huh-7, 48 h; method in brief: as §1
[10] = Passive membrane permeability of the compound in phosphate buffered saline assessed as concentration of the compound in acceptor plate at 200 uM incubated for 5 hrs by PAMPA assay based HPLC analysis; assay type: ADME
Method in brief: (§2)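 Precoated trilayer PAMPA, 5 h incubation. Acceptor and donor concentrations measured after 5 h. Permeability and mass retention calculated by a literature method.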

[11] = Passive membrane permeability of the compound in phosphate buffered saline assessed as concentration of the compound in donor plate at 200 uM incubated for 5 hrs by PAMPA assay based HPLC analysis; assay type: ADME; method in brief: as §2
[12] = Passive membrane permeability of the compound in phosphate buffered saline at 200 uM incubated for 5 hrs by PAMPA assay based HPLC analysis; assay type: ADME; settings: PAMPA, read-out: permeability; method in brief: as §2
[13] = Passive membrane permeability of the compound in phosphate buffered saline assessed as mass retention of the compound at 200 uM incubated for 5 hrs by PAMPA assay based HPLC analysis; assay type: ADME; method in brief: as §2

Row | SMILES | inhibition [1] | CC50 at 24 h [2] | inhibition [3] | inhibition [4] | inhibition [5] | EC50 [6] | inhibition [7] | inhibition at 12.5 µM [8] | Activity [9] | Activity [10] | Activity [11] | Papp at 5 h, 200 µM [12] | Activity [13]
1 | CCCCCCCC(=O)N[C@H](C(=O)NCc1ccc(C(N)=O)cc1)c1ccc(OCc2ccccc2)cc1 | 56% | > 50 µM | inactive | inactive | Active | – | – | – | – | – | – | – | –
2 | COc1ccccc1Oc1ccc(C(=O)N[C@H](C(=O)Nc2cccc(C(N)=O)c2)c2ccc(OCc3ccccc3)cc2)cc1 | 77% | > 100 µM | inactive | inactive | Active | 2.2 µM | Active | – | – | – | – | – | –
3 | CCCCCC(=O)N[C@H](C(=O)NCc1ccc(C(N)=O)cc1)c1ccc(OCc2c(Cl)cccc2Cl)cc1 | 71% | > 50 µM | inactive | inactive | Active | 8.3 µM | Active | – | – | – | – | – | –
4 | NC(=O)c1cccc(NC(=O)[C@@H](NC(=O)c2ccc(Oc3cccc4c3C(=O)CC4)cc2)c2ccc(OCc3ccccc3)cc2)c1 | 57% | > 100 µM | inactive | inactive | Active | 3.9 µM | – | – | – | – | – | – | –
5 | NC(=O)c1cccc(NC(=O)[C@@H](NC(=O)c2ccc(-c3cncnc3)cc2)c2ccc(OCc3ccccc3)cc2)c1 | 59% | > 50 µM | inactive | inactive | Active | 8.1 µM | Active | – | – | – | – | – | –
6 | CCCCCCCS(=O)(=O)N[C@H](C(=O)NCc1ccc(C(N)=O)cc1)c1ccc(OCc2ccccc2)cc1 | 47% | > 25 µM | inactive | inactive | Active | 11 µM | – | – | – | – | – | – | –
7 | NC(=O)c1ccc(CNC(=O)[C@@H](NC(=O)c2ccc(OCc3ccccc3)cc2)c2ccc(OCc3ccccc3)cc2)cc1 | 64% | > 25 µM | inactive | inactive | Active | 4 µM | Active | – | – | – | – | – | –
8 | CCCCCC(=O)N[C@H](C(=O)NCc1ccc(C(N)=O)cc1)c1ccc(OCc2cccc(OC)c2)cc1 | 61% | > 100 µM | inactive | inactive | – | 7.3 µM | Active | – | – | – | – | – | –
9 | NC(=O)c1ccc(CNC(=O)[C@@H](NC(=O)c2ccc(Oc3ccccc3)cc2)c2ccc(OCc3ccccc3)cc2)cc1 | 82% | 18 µM | inactive | inactive | – | 1 µM | Active | 90% | 61.4% | 3 µM | 180 µM | 0.61 ×10⁻⁶ cm/s | 8.9%
10 | CCCCCC(=O)N[C@H](C(=O)N1CCC(C(=O)Nc2ccccc2)CC1)c1ccc(OCc2ccccc2)cc1 | 35% | > 50 µM | inactive | inactive | – | 20 µM | Active | – | – | – | – | – | –
11 | CCCCCCC(=O)N[C@H](C(=O)NCc1ccc(C(N)=O)cc1)c1ccc(OCc2ccccc2)cc1 | 52% | > 50 µM | inactive | inactive | – | 7.9 µM | Active | – | – | – | – | – | –
12 | Cn1c(=O)c2c(ncn2C)n(C)c1=O [CAFFEINE] | – | – | – | – | – | – | – | – | – | 33 µM | 173 µM | 7.3 ×10⁻⁶ cm/s | 2.4%
13 | CCCCCC(=O)N[C@H](C(=O)Nc1cccc(C(N)=O)c1)c1ccc(OCc2ccccc2)cc1 | 76% | > 50 µM | inactive | inactive | – | 4.6 µM | Active | – | – | – | – | – | –
14 | NC(=O)N1c2ccccc2C=Cc2ccccc21 [CARBAMAZEPINE] | – | – | – | – | – | – | – | – | – | 42 µM | 187 µM | 8.9 ×10⁻⁶ cm/s | -7.6%
15 | NC(=O)c1cccc(NC(=O)[C@@H](NC(=O)c2ccc3c(c2)OCCO3)c2ccc(OCc3ccccc3)cc2)c1 | 69% | > 100 µM | inactive | inactive | – | 5.4 µM | Active | – | – | – | – | – | –
16 | COc1cccc(COc2ccc([C@H](NC(=O)c3ccc(C(=O)c4ccccc4)cc3)C(=O)Nc3cccc(C(N)=O)c3)cc2)c1 | 79% | > 100 µM | inactive | inactive | – | 1.2 µM | Active | – | – | – | – | – | –
17 | CCCCCC(=O)N[C@H](C(=O)NNc1ccc(C(N)=O)cc1)c1ccc(OCc2ccccc2)cc1 | 60% | > 25 µM | inactive | inactive | – | 8.7 µM | Active | – | – | – | – | – | –
18 | O=C1NC(=O)C(c2ccccc2)(c2ccccc2)N1 [PHENYTOIN] | – | – | – | – | – | – | – | – | – | 25 µM | 166 µM | 5.7 ×10⁻⁶ cm/s | 8.7%
19 | NC(=O)c1cccc(NC(=O)[C@@H](NC(=O)c2cccc(Oc3ccccc3)c2)c2ccc(OCc3ccccc3)cc2)c1 | 84% | > 100 µM | inactive | inactive | – | 1.7 µM | Active | – | – | – | – | – | –
20 | NC(=O)c1cccc(NC(=O)[C@@H](NC(=O)c2ccc(Oc3ccc4c(c3)OCCO4)cc2)c2ccc(OCc3ccccc3)cc2)c1 | 61% | > 100 µM | inactive | inactive | Active | 3.8 µM | Active | – | – | – | – | – | –

From ChEMBL document CHEMBL4811254, “Beyond Basicity: Discovery of Nonbasic DENV-2 Protease Inhibitors with Potent Activity in Cell Culture” (J Med Chem, 2021)
